Data: article PMC7394584 (OncoTargets and therapy, 2020)

Assays:
phospho-p70S6K (Thr389) = experiment: Western blot, phosphorylation of P70S6K1; assay type: cell-based, human; details: MHCC97-H cells; for phosphorylation of P70S6K1 (Western blot): 1 μmol/L
phospho-ERK = experiment: Western blot, phosphorylation of ERK; assay type: cell-based, human; details: MHCC97-H cells, 1 μmol/L
Summary of the method: (§1)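 MHCC97-H cells (5 × 10^6 per 75T flask) pretreated 12 h with solvent, test compound or reference pathway inhibitors, each at 1 μmol/L, then incubated 24 h. RIPA lysates quantified by BCA; 40 μg protein run on 10–12% SDS-PAGE. Blocking in 5% skim milk/TBS-0.1% Tween-20; rabbit primary antibodies (1:1000, 4°C) against phospho-p70S6K Thr389, phospho-AKT Ser473/Thr308, phospho-ERK and total proteins; β-actin loading control.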

phospho-AKT = experiment: Western blot, phosphorylation of AKT; assay type: cell-based, human; details: MHCC97-H cells; for phosphorylation of AKT (Western blot): 1 μmol/L
Summary of the method: as §1

advanced HCC patients = experiment: Clinical outcome of sorafenib treatment by mTOR mRNA expression; assay type: in vivo, human; details: sorafenib-treated advanced HCC patients
[1] = tested on: MHCC97-H cells' subcutaneous tumor; experiment: Nude mice subcutaneous tumor model; assay type: in vivo; details: oral; for Tumor Volumes IC50 Values, Solvent control / Tumor Weights IC50 Values, Solvent control / Tumor Volumes IC50 Values, Compound 4 / Tumor Weights IC50 Values, Compound 4: every 2 days, 30 days; for Tumor Volumes IC50 Values, Solvent control / Tumor Weights IC50 Values, Solvent control: agent alone; for Tumor Volumes IC50 Values, Compound 4 / Tumor Weights IC50 Values, Compound 4: agent combined with compound 4 (1 mg/kg)
Summary of the method: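 MHCC97-H cells injected subcutaneously into 4–5-week-old nude mice. Dosing started 4–5 days later as oral liquids formulated with PEG and Tween 80, given orally every 2 days (15 doses over 30 days). Test compound at 1 mg/kg; sorafenib at 0.5 or 2 mg/kg. Tumours then excised. Volume = length × width²/2; weight measured on a balance. Inhibitory rates calculated from volume and weight.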

[2] = stated in introduction, no reference given; cited from earlier work
MHCC97-H cells = experiment: MTT cell-survival examination; assay type: cell-based; details: compound 4 at 0.03 μmol/L (30 nmol/L)
Summary of the method: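 MHCC97-H seeded at 5 × 10^3 cells/well in DMEM + 10% FBS, 37°C, 5% CO2, 24 h. MTT read at OD 490 nm; inhibition = (control − treated)/control × 100%; IC50 calculated from inhibitory rates.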

For `C[C@@H]1CCN(C(=O)CC#N)C[C@@H]1N(C)c1ncnc2[nH]ccc12` [CP690550], the “phosphorylation of P70S6K1 (Western blot)” value (phospho-p70S6K (Thr389)) was “does not affect”, the “ERK phosphorylation (Western blot)” value (phospho-ERK) was “does not affect” and the “phosphorylation of AKT (Western blot)” value (phospho-AKT) was “does not affect”.

With `CNC(=O)c1cc(Oc2ccc(NC(=O)Nc3ccc(Cl)c(C(F)(F)F)c3)cc2)ccn1` [Sorafenib] the “OS (overall survival), median” value (advanced HCC patients; mTOR mRNA High (n = 40)) was 10.0 M, the “TTP (time to progress), median” value (advanced HCC patients; mTOR mRNA High (n = 40)) was 8.0 M and the “OS (overall survival), median” value (advanced HCC patients; mTOR mRNA Low (n = 12)) was 16.0 M. For the same compound, the “TTP (time to progress), median” value (advanced HCC patients; mTOR mRNA Low (n = 12)) was 12.0 M, the “Tumor Volumes IC50 Values, Solvent control” value [1] was 1.30 ± 0.48 mg/kg and the “Tumor Weights IC50 Values, Solvent control” value [1] was 1.57 ± 0.41 mg/kg. For the same compound, the “Tumor Volumes IC50 Values, Compound 4” value [1] was 0.17 ± 0.03 mg/kg and the “Tumor Weights IC50 Values, Compound 4” value [1] was 0.15 ± 0.04 mg/kg.

With `CNC(=O)c1cc(Oc2ccc(NC(=O)Nc3ccc(Cl)c(C(F)(F)F)c3)c(F)c2)ccn1` [Regorafenib] the “Tumor Volumes IC50 Values, Solvent control” value [1] was 0.92 ± 0.48 mg/kg, the “Tumor Weights IC50 Values, Solvent control” value [1] was 1.22 ± 0.72 mg/kg and the “Tumor Volumes IC50 Values, Compound 4” value [1] was 0.43 ± 0.10 mg/kg. For the same compound, the “Tumor Weights IC50 Values, Compound 4” value [1] was 0.55 ± 0.10 mg/kg.

For `COc1cc2nccc(Oc3ccc(NC(=O)NC4CC4)c(Cl)c3)c2cc1C(N)=O` [Lenvatinib], the “Tumor Volumes IC50 Values, Solvent control” value [1] was 0.70 ± 0.25 mg/kg, the “Tumor Weights IC50 Values, Solvent control” value [1] was 0.78 ± 0.58 mg/kg and the “Tumor Volumes IC50 Values, Compound 4” value [1] was 0.10 ± 0.05 mg/kg. The “Tumor Weights IC50 Values, Compound 4” value [1] was 0.10 ± 0.01 mg/kg.

For `N#CC1(c2ccc(NC(=O)c3cccnc3NCc3ccncc3)cc2)CCCC1` [Apatinib], the “Tumor Volumes IC50 Values, Solvent control” value [1] was 1.95 ± 0.55 mg/kg, the “Tumor Weights IC50 Values, Solvent control” value [1] was 1.65 ± 0.09 mg/kg and the “Tumor Volumes IC50 Values, Compound 4” value [1] was 0.53 ± 0.20 mg/kg. The “Tumor Weights IC50 Values, Compound 4” value [1] was 0.59 ± 0.07 mg/kg.

With `CC(C)(C)c1nc(-c2cccc(NS(=O)(=O)c3c(F)cccc3F)c2F)c(-c2ccnc(N)n2)s1` [GSK2118436] the “ERK phosphorylation (Western blot)” value (phospho-ERK) was “significantly inhibited ERK phosphorylation”.

For `CO[C@H]1C[C@@H]2CC[C@@H](C)[C@@](O)(O2)C(=O)C(=O)N2CCCC[C@H]2C(=O)O[C@H]([C@H](C)C[C@@H]2CC[C@@H](OCCO)[C@H](OC)C2)CC(=O)[C@H](C)/C=C(\C)[C@@H](O)[C@@H](OC)C(=O)[C@H](C)C[C@H](C)/C=C/C=C/C=C/1C` [everolimus], the logP [2] is given as over 6.

For `CO[C@H]1C[C@@H]2CC[C@@H](C)[C@@](O)(O2)C(=O)C(=O)N2CCCC[C@H]2C(=O)O[C@H]([C@H](C)C[C@@H]2CC[C@@H](O)[C@H](OC)C2)CC(=O)[C@H](C)/C=C(\C)[C@@H](O)[C@@H](OC)C(=O)[C@H](C)C[C@H](C)/C=C/C=C/C=C/1C` [rapamycin], the logP [2] is given as over 6.

For `CC(C)(C)OC(=O)Nc1ccc(-c2nc(N3CCOCC3)c3ncn(CCC4OCCO4)c3n2)cc1` [Compound 4, tert-butyl (4-(9-(2-(1,3-dioxolan-2-yl)ethyl)-6-morpholino-9H-purin-2-yl)phenyl)carbamate], the “inhibitory activity on mTORC1 (phospho-p70S6K1, Western blot)” value (phospho-p70S6K (Thr389)) was “definite inhibitory effect”, the “phosphorylation of P70S6K1 (Western blot)” value (phospho-p70S6K (Thr389)) was “only inhibited the phosphorylation of P70S6K1” and the “inhibition of activation of mTOR kinase (phosphorylation of P70S6K1) in cells” value (phospho-p70S6K (Thr389); compound 4 at 0.03 μmol/L (30 nmol/L)) was “significantly inhibited the activation of mTOR”. For the same compound, the “MHCC97-H cells' subcutaneous growth” value ([1]; compound 4 alone at 1 mg/kg) was “without significantly affecting”, the “activation of mTOR in vivo” value ([1]; compound 4 at 1 mg/kg) was “significantly inhibited the activation of mTOR” and the “ERK phosphorylation (Western blot)” value (phospho-ERK) was “did not show a significant inhibitory effect”. For the same compound, the “inhibitory activity on mTORC2 (phospho-AKT SER473, Western blot)” value (phospho-AKT) was “weaker than that on mTORC1”, the “phosphorylation of AKT (Western blot)” value (phospho-AKT) was “did not affect PI3K or AKT” and the “cytotoxicity on MHCC97-H cells” value (MHCC97-H cells) was “no obvious cytotoxicity”.

With `O=c1cc(N2CCOCC2)oc2c(-c3ccccc3)cccc12` [LY294002] the “phosphorylation of P70S6K1 (Western blot)” value (phospho-p70S6K (Thr389)) was “significantly inhibited” and the “phosphorylation of AKT (Western blot)” value (phospho-AKT) was “significantly inhibited”.

With `COc1cc2c(Oc3ccc4[nH]c(C)cc4c3F)ccnc2cc1OCC1(N)CC1` [Anlotinib] the “Tumor Volumes IC50 Values, Solvent control” value [1] was 1.70 ± 0.54 mg/kg, the “Tumor Weights IC50 Values, Solvent control” value [1] was 1.60 ± 0.71 mg/kg and the “Tumor Volumes IC50 Values, Compound 4” value [1] was 0.44 ± 0.23 mg/kg. For the same compound, the “Tumor Weights IC50 Values, Compound 4” value [1] was 0.42 ± 0.07 mg/kg.
